Data taken from paper PMC7315572 (ACS Omega, 2020).

Columns and labels:
[1] = test system: K562 human myelogenous leukemia cells; experiment: MTS cell viability assay in K562 cells; assay type: cell-based; settings: 72 h
Summary of the method: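 K562 cells were grown in IMDM with 10% FBS and 5% penicillin/streptomycin at 37 °C in 5% CO2. They were seeded at 2000 cells/well, left overnight, then given fresh medium containing the test compound for 72 h. MTS was added for 2 h, with absorbance read at 490 nm against a 690 nm reference. % cell death = (control − sample)/control × 100. IC50 came from dose-response curves, using triplicates from a single experiment ± SEM.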

[2] = test system: erythroid cells; settings: cited from earlier work
[3] = test system: γ-globin mRNA expression in the K562 human myelogenous leukemia cell line; experiment: γ-globin mRNA expression in K562 cells by RT-qPCR; assay type: cell-based; settings: K562, concentration not printed (at or near LSD1 IC50)
[4] = test system: γ-globin mRNA expression in human CD34+ erythroid progenitor cells; experiment: γ-globin mRNA expression in CD34+ erythroid progenitor cells by RT-qPCR; assay type: cell-based
[5] = test system: β-globin mRNA expression in human CD34+ erythroid progenitor cells; experiment: β-globin mRNA expression in CD34+ erythroid progenitor cells by RT-qPCR; assay type: cell-based; settings: for Fold increase in β-globin mRNA: concentration not given
[6] = molecular target: recombinant LSD1/CoREST (Homo sapiens, UniProt O60341); settings: IC50 ND; cited from earlier work
[7] = test system: spermine oxidase (SMOX); settings: cited from earlier work
[8] = test system: Townes SS mice; experiment: HbF induction in Townes SS mice; assay type: in vivo, mouse; settings: 10 mg/kg, 2 weeks of treatment
Summary of the method: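 Townes SS mice were dosed at 10 mg/kg for 2 weeks (route not specified). F-cells and F-reticulocytes were counted by flow cytometry on 5–10 μL of tail-vein blood. γ-Globin was measured by HPLC against each animal's pretreatment baseline. Each value is the mean of three animals + SEM.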

Compound: N[C@@H]1C[C@H]1c1ccccc1 (racemic) [Tranylcypromine, tranylcypromine]
- Cytotoxicity in K562 cells (in words) [1]: minimal cytotoxicity
- Induction of HbF in erythroid cells (in words) [2]: dose-dependent induction

Compound: NC(=O)NO [HU, hydroxyurea]
- Fold increase in γ-globin mRNA expression [3]: 2.3 fold
- Increase in γ-globin mRNA (in words, compared with K562) [4]: analogous to levels observed in the K562 line
- Fold increase in β-globin mRNA [5]: no effect

Compound: c1ccc([C@@H]2C[C@H]2NC2CCNCC2)cc1 [compound 2]
- Effect on β-globin mRNA levels (in words) ([5]; both 20 and 50 nM): marked decrease

Compound: Nc1n[nH]c(NCc2ccccc2Oc2ccc(-c3ccccc3)cc2)n1 [compound 8]
- LSD1 % inhibition at 10 μM [6]: ND (50.0% inhibition at 10 μM)[52]
- Inhibition of spermine oxidase (SMOX) (in words) [7]: inhibit
- Increase in HbF-containing erythrocytes (F-cells) ([8]; Townes SS mice, flow cytometry): significant increases
- Increase in γ-globin (HbF content) by HPLC relative to baseline/pretreatment ([8]; Townes mouse): 87%

Compound: Hemin
- Fold increase in γ-globin mRNA expression [3]: 2.4 fold
- Increase in γ-globin mRNA (in words, compared with K562) [4]: analogous to levels observed in the K562 line
- Fold increase in β-globin mRNA [5]: 1.4 fold
